Measurements from ChEMBL document CHEMBL1134841, “Antimalarial alkoxylated and hydroxylated chalcones [corrected]: structure-activity relationship analysis” (J Med Chem, 2001).

Assays:
[1] = tested on: Mus musculus; experiment: Ratio of average life span of compound-treated mice (100 mg/kg, ip, 3 days) to that of mice receiving DMSO (T/C-untreated); assay type: functional
Procedure, shortened: (§1)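 Swiss albino mice (male, 4 weeks, ~25 g) inoculated ip with 10^7 P. berghei ANKA parasitized erythrocytes (day 0). Test compound 100 mg/kg/day ip in DMSO, days 1–3, three mice per compound. Control infected groups: DMSO or 4'-butoxy-2,4-dimethoxychalcone (100 mg/kg in DMSO, ip, days 1–3), or chloroquine (52 mg/kg ip in 0.5% Tween buffer pH 7.4, day 1). Survival followed; ratio of mean life spans.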

[2] = Ratio of average life span of compound-treated mice (100 mg/kg, ip, 3 days) to that of mice treated with chloroquine (T/C-CQ); assay type: functional; procedure, shortened: as §1
[3] = tested on: Plasmodium falciparum; experiment: Inhibition of [3H]hypoxanthine incorporation in Plasmodium falciparum K1; assay type: functional, organism-based; settings: Plasmodium falciparum, 48 h
Procedure, shortened: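 K1 (chloroquine-resistant) parasites cultured in RPMI-1640 with 5% sodium bicarbonate and 10% type O human serum. DMSO stocks were serially diluted 10-fold in medium, covering a 10^6-fold range. Infected erythrocytes at 1–2% parasitemia and 1.5% hematocrit were incubated at 37 °C in a candle jar for 24 h. [3H]hypoxanthine was then added for a further 24 h, cells harvested and scintillation counted. IC50 from nonlinear logistic fit versus untreated control.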

[4] = tested on: Mus musculus; experiment: Ratio of average life span of compound-treated mice (100 mg/kg, ip, 3 days) to that of mice treated with 4''-butoxy-2,4-dimethoxychalcone (comp.41); assay type: functional; procedure, shortened: as §1

COc1ccc(C(=O)/C=C/c2ccc(Cl)c(Cl)c2)c(OC)c1OC
T/C untreated [1]: 1.47 | T/C-CQ [2]: 0.8 | IC50 [3]: 14.5 µM | T/C 41 [4]: 1.53

COc1ccc(C(=O)/C=C/c2ccc(O)cc2)cc1
T/C untreated [1]: 1.41 | T/C-CQ [2]: 0.7 | IC50 [3]: 7 µM | T/C 41 [4]: 1.47

CN(C)c1ccc(/C=C/C(=O)c2ccc(O)cc2)cc1
T/C untreated [1]: 0.94 | T/C-CQ [2]: 0.47 | IC50 [3]: 17.7 µM | T/C 41 [4]: 0.99
